Key:
[1] = system: P388; assay: Antitumor activity against P-388 lymphocytic leukemia implanted CDF1 mice to that of control when 100 mg/kg compound administered; format: functional, Mus musculus
Outline: (§1)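 CDF1 mice given 10^6 P-388 lymphocytic leukemia cells ip on day 0; drug given ip as a suspension in klucel or in saline plus Tween 80 on days 1, 5 and 9, starting 24 h after tumor transplantation; six mice per group. Read-outs are treated/control (T/C, %) and body weight change in g as treated/control.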

[2] = system: P388; assay: Change in body weight of P-388 lymphocytic leukemia implanted CDF1 mice to that of control when 200 mg/kg compound administered; T/C= 1/1.3; format: functional, Mus musculus; outline: as §1
[3] = system: P388; assay: Change in body weight of P-388 lymphocytic leukemia implanted CDF1 mice to that of control when 100 mg/kg compound administered; T/C= -0.2/1.3; format: functional, Mus musculus; outline: as §1
[4] = system: P388; assay: Antitumor activity against P-388 lymphocytic leukemia implanted CDF1 mice to that of control when 200 mg/kg compound administered; format: functional, Mus musculus; outline: as §1
[5] = system: P388; assay: Antitumor activity against P-388 lymphocytic leukemia implanted CDF1 mice to that of control when 400 mg/kg compound administered; toxic; format: functional, organism-based; parameters: dose 400 mg/kg; conditions: Mus musculus; outline: as §1
[6] = system: P388; assay: Change in body weight of P-388 lymphocytic leukemia implanted CDF1 mice to that of control when 400 mg/kg compound administered; T/C= -2.5/5; format: functional, Mus musculus; outline: as §1
[7] = system: P388; assay: Antitumor activity against P-388 lymphocytic leukemia implanted CDF1 mice to that of control when 400 mg/kg compound administered; format: functional, Mus musculus; outline: as §1
[8] = system: P388; assay: Change in body weight of P-388 lymphocytic leukemia implanted CDF1 mice to that of control when 200 mg/kg compound administered; T/C= 1.1/5; format: functional, Mus musculus; outline: as §1
[9] = system: P388; assay: Change in body weight of P-388 lymphocytic leukemia implanted CDF1 mice to that of control when 100 mg/kg compound administered; T/C= 1.5/5; format: functional, Mus musculus; outline: as §1
[10] = system: P388; assay: Change in body weight of P-388 lymphocytic leukemia implanted CDF1 mice to that of control when 100 mg/kg compound administered; T/C= 3.3/1.3; format: functional, Mus musculus; outline: as §1
[11] = system: P388; assay: Change in body weight of P-388 lymphocytic leukemia implanted CDF1 mice to that of control when 200 mg/kg compound administered; T/C= 2.1/1.3; format: functional, Mus musculus; outline: as §1
[12] = system: P388; assay: Change in body weight of P-388 lymphocytic leukemia implanted CDF1 mice to that of control when 400 mg/kg compound administered; T/C= 0.8/1.3; format: functional, Mus musculus; outline: as §1
[13] = system: P388; assay: Change in body weight of P-388 lymphocytic leukemia implanted CDF1 mice to that of control when 200 mg/kg compound administered; T/C=1.5/0.5; format: functional, Mus musculus; outline: as §1
[14] = system: L1210; assay: Growth inhibition of cultured L-1210 cells after 48-h exposure to compound at 4 x 10E-9 M/mL in trail 2; format: functional; conditions: Mus musculus, L1210, 48 h
[15] = system: Sarcoma-180; assay: Growth inhibition of cultured Sarcoma 180 cells after 48-h exposure to compound at 1.6 x 10E-8 M/mL in trail 2; format: functional; conditions: Mus musculus, Sarcoma-180, 48 h
[16] = system: Sarcoma-180; assay: Growth inhibition of cultured Sarcoma cells after 48-h exposure to compound at 4 x 10E-9 M/mL in trail 1; format: functional; conditions: Mus musculus, Sarcoma-180, 48 h
[17] = system: Sarcoma-180; assay: Growth inhibition of cultured Sarcoma 180 cells after 48-h exposure to compound at 1.6 x 10E-8 M/mL in trail 1; format: functional; conditions: Mus musculus, Sarcoma-180, 48 h
[18] = system: Sarcoma-180; assay: Growth inhibition of cultured Sarcoma cells after 48-h exposure to compound at 4 x 10E-9 M/mL in trail 2; format: functional; conditions: Mus musculus, Sarcoma-180, 48 h
[19] = system: P388; assay: Change in body weight of P-388 lymphocytic leukemia implanted CDF1 mice to that of control when 100 mg/kg compound administered; T/C=1.5/0.5; format: functional, Mus musculus; outline: as §1
[20] = system: P388; assay: Change in body weight of P-388 lymphocytic leukemia implanted CDF1 mice to that of control when 400 mg/kg compound administered; T/C= -0.8/5; format: functional, Mus musculus; outline: as §1
[21] = system: L1210; assay: Growth inhibition of cultured L-1210 cells after 48-h exposure to compound at 1.6 x 10E-8 M/mL in trail 1; format: functional; conditions: Mus musculus, L1210, 48 h
[22] = system: L1210; assay: Growth inhibition of cultured L-1210 cells after 48-h exposure to compound at 4 x 10E-9 M/mL in trail 1; format: functional; conditions: Mus musculus, L1210, 48 h
[23] = system: L1210; assay: Growth inhibition of cultured L-1210 cells after 48-h exposure to compound at 1.6 x 10E-8 M/mL in trail 2; format: functional; conditions: Mus musculus, L1210, 48 h

`C/N=C(/S)c1cccc(-c2ccccn2)n1` gave a T/C [1] of 91%, a Change in weight [2] of 1 and a Change in weight [3] of -0.2. The T/C [4] was 83% and the T/C [5] was “Toxic”.
`NC(=S)c1ccc2ccc3cccnc3c2n1` was tested, and the Change in weight [6] was -2.5, the T/C [1] was 100% and the T/C [7] was 112%. For the same compound, the T/C [4] was 106%, the Change in weight [8] was 1.1 and the Change in weight [9] was 1.5.
`CN(C)C(=S)c1cccc(-c2ccccn2)n1` was tested, and the Change in weight [10] was 3.3, the T/C [1] was 95% and the Change in weight [11] was 2.1. The T/C [7] was 91%, the T/C [4] was 95% and the Change in weight [12] was 0.8.
Compound `NC(=S)c1cccc(-c2ccccn2)n1` has a T/C [1] of 112%, a Change in weight [13] of 1.5 and an inhibition at 0.004 µM [14] of 32%. It also gave an inhibition at 0.016 µM [15] of 60%, an inhibition at 0.004 µM [16] of 35% and an inhibition at 0.016 µM [17] of 85%. The inhibition at 0.004 µM [18] was 10%, the Change in weight [19] was 1.5 and the T/C [7] was 143%. The Change in weight [20] was -0.8, the inhibition at 0.016 µM [21] was 95% and the T/C [4] was 125%. The inhibition at 0.004 µM [22] was 51% and the inhibition at 0.016 µM [23] was 93%.

Source: ChEMBL document CHEMBL1121729, “N*-N*-S* tridentate ligand system as potential antitumor agents” (1981)
